{"data": "Results of several laboratories", "cell line": "SK-MEL-5", "effect on": "cell growth or viability", "note": "Each line is one published result; the experiments were not run side by side."}
{"SMILES": "O=C1NC(=NCc2cccs2)S/C1=C\\c1ccc2ncccc2c1", "quantity": "IC50", "value": "> 10000 nM"}
{"SMILES": "COc1ccc(-c2ccc(-c3ccc(C(=N)N)nc3)s2)cc1", "assay": "SRB", "quantity": "GI50", "value": "1790 nM"}
{"SMILES": "COc1cccc(Oc2ccccc2NC(=O)CNC(=O)c2cccc3ccccc23)c1", "assay": "SRB", "setting": "48 h", "quantity": "GI50", "value": "219 nM"}
{"SMILES": "O=C1NCCc2[nH]c(-c3ccncc3)cc21", "quantity": "IC50", "value": "> 10000 nM"}
{"SMILES": "COc1ccccc1/C=C/C(=O)c1ccc(OC)c(S(N)(=O)=O)c1", "assay": "SRB", "setting": "48 h", "quantity": "GI50", "value": "3900 nM"}
{"SMILES": "Cc1ncsc1-c1ccc(CNC(=O)[C@@H]2C[C@H](O)CN2C(=O)[C@@H](NC(=O)C2(F)CC2)C(C)(C)C)c(OCCc2ccc(CN3CCN(c4cc(-c5ccccc5O)nnc4N)CC3)cc2)c1", "assay": "ATP luminescence", "setting": "7 days", "quantity": "IC50", "value": "540 nM"}
{"SMILES": "COc1cc(-c2ccc(-c3ccc(C(=N)N)nc3)s2)cc(OC)c1OC", "assay": "SRB", "quantity": "GI50", "value": "1670 nM"}
{"SMILES": "COc1ccc(C(=O)/C=C/c2cccnc2)cc1S(N)(=O)=O", "assay": "SRB", "setting": "48 h", "quantity": "GI50", "value": "14800 nM"}
